Assay results pooled from the literature.
Protocols differ between the studies behind these lines.
Target: Fibroblast growth factor receptor 4 (FGFR4, Homo sapiens, UniProt P22455)

`CCN(CC)CCNC(=O)c1c(C)[nH]c(/C=C2\C(=O)Nc3ccc(F)cc32)c1C` has an inhibition of 30% (enzyme activity; inhibitor; 10 µM).
`Nc1ncnc2occ(-c3ccc(NC(=O)Nc4cc(C(F)(F)F)ccc4F)cc3)c12` has a remaining signal of 0.1% (cell-free assay; 20 µM).
`Cc1cc(-n2nc(Cc3cc(F)cc(C(F)(F)F)c3)nc2C)ccc1C(N)=O` gave a remaining binding of 100% (cell-free assay; competition with immobilised ligand; 1 µM).
For `COc1cc2ncnc(Nc3ccc(Oc4ccccc4)c(C)c3C)c2cc1OC`, the inhibition was -1% (enzyme activity; inhibitor; 1 µM).
`Cc1sc(C(=O)NC2COC2)cc1-n1cc(NC(=O)Nc2c(F)cccc2Cl)cn1` gave a remaining activity of 96.8% (enzyme activity; inhibitor; 10 µM).
`O=C1Nc2ccc(Cl)cc2C1=Cc1cc(Cl)c(O)c(Cl)c1` has a remaining signal of 98% (cell-free assay; 0.5 µM).
With `Cc1ccc(NC(=O)c2ccc(C)c(C(F)(F)F)c2)cc1C#Cc1nn(C2CCC(O)CC2)c2ncnc(N)c12` (centres unmarked) the remaining signal was 33% (cell-free assay; 10 µM).
`O=C1NC(=O)c2cc(Nc3ccc(F)cc3)c(Nc3ccc(F)cc3)cc21` gave a remaining signal of 95.5% (cell-free assay; 0.5 µM).
The remaining activity of `CCCOc1ccc(OC)c(F)c1C(=O)c1ccc(C(=O)N[C@@H]2CNC[C@H]2NC(=O)c2ccc3[nH]ncc3c2)cc1` is reported as 75% (enzyme activity; inhibitor; 10 µM).
`O=C(Nc1cnn(-c2csc(C(=O)NC3COC3)c2)c1)Nc1c(F)cccc1Cl` gave a remaining activity of 99.6% (enzyme activity; inhibitor; 5 µM).
The inhibition of `CC/C(=N\NC(=O)NCc1cccc(O)c1)c1ccc(O)c(C)c1O` is reported as 3.3% (enzyme activity; inhibitor; 0.1 µM).
With `CC(C)(O)c1cncc(-c2nc3ccc(F)cc3n2C2CC2)c1` the remaining binding was 100% (cell-free assay; competition with immobilised ligand; 1 µM).
With `CC(C)(C)c1nc(-c2cccc(NS(=O)(=O)c3c(F)cccc3F)c2F)c(-c2ccnc(N)n2)s1` the remaining activity was 93% (enzyme activity; inhibitor; radiometric; 1 µM).
With `O=C(N1CCS(=O)(=O)CC1)N1C[C@H](c2ccc(OC(F)(F)F)cc2)C[C@H](c2nc(C3CC3)no2)C1` the remaining binding was 100% (cell-free assay; competition with immobilised ligand; 1 µM).
With `CNC(=O)c1cc(Oc2ccc(NC(=O)Nc3ccc(Cl)c(C(F)(F)F)c3)cc2)ccn1` the inhibition was 2% (enzyme activity; inhibitor; 0.3 µM).
The remaining binding of `NS(=O)(=O)c1cc(NC(=O)C2(c3ccccc3Cl)CC2)ccc1Oc1cccc(Cl)c1` is reported as 100% (cell-free assay; competition with immobilised ligand; 1 µM).
The activity vs control of `Cc1cc(NC(=O)c2cccc3cc(-c4cccc5[nH]nc(N)c45)ccc23)ccc1F` is reported as 101% (enzyme activity; inhibitor; 0.1 µM).
With `CN(C)C(=O)Cn1cc(-c2nc(C3(c4ccc(-c5cnc(N)nc5)cc4)CC3)no2)cn1` the remaining binding was 100% (cell-free assay; competition with immobilised ligand; 1 µM).
With `CC(C)(O)[C@H]1CC[C@H](Nc2ccc3ncc(-c4cccc(C(F)(F)F)c4)n3n2)CC1` the remaining activity was 108% (enzyme activity; inhibitor; 1 µM).
For `O=C(Nc1cccnn1)N1CCC(=Cc2cccc(Oc3ccc(C(F)(F)F)cn3)c2)CC1`, the remaining binding was 100% (cell-free assay; competition with immobilised ligand; 1 µM).
`COc1ccc(COc2ccc(Cc3cnc(N)nc3N)cc2OC)cc1` gave a remaining signal of 99.7% (cell-free assay; 0.5 µM).
With `CC(=O)N1CCC(c2ccc(C(=O)NC3=NCCN3)cc2C(F)(F)F)CC1` the remaining binding was 88% (cell-free assay; competition with immobilised ligand; 1 µM).
The remaining activity of `Cc1cnc(NC2CCOCC2)nc1-n1cnc(C(=O)NC(CN)c2cc(F)cc(Cl)c2)c1` (centres unmarked) is reported as 105% (enzyme activity; inhibitor; radiometric; 1 µM).
